Results taken from article PMC3131534 (Chemistry & biology, 2011).

Legend:
PfSENP1 = settings: P. falciparum lysates; ref Ponder et al. Submitted; cited from earlier work
ΔNhSENP1 = target: T1, ΔNhSENP1 (Homo sapiens, UniProt Q9P0U3); assay: ProSUMO processing; assay type: biochemical; settings: 100nM ΔNhSENP1, 0–100μM compound, 30 min pre-treatment
T1 sequence (Q9P0U3 450-613 limits assumed): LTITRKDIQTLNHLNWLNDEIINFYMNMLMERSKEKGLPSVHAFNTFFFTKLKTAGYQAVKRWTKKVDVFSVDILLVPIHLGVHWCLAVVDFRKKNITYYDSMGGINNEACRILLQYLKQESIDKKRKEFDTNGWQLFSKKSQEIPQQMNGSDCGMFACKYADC
Outline: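 ΔNhSENP1 (100 nM) was pretreated with inhibitor for 30 min in 50 mM Tris pH 7.4, 5 mM NaCl, 5 mM DTT (37 °C in methods, room temperature in legend). It then cleaved recombinant hSUMO1 carrying its full pro-sequence and a C-terminal His6 tag for 1 h at 37 °C. Loss of the pro-region and tag was scored as a band shift on SDS-PAGE with Gelcode Blue stain, beside a substrate-only lane.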

[1] = Stability of the epoxide in aqueous media; assay type: physicochemical; settings: relative to aza-aspartic acid epoxides
human DUB UCHL3 = target: T2, human DUB UCHL3 (Homo sapiens, UniProt P15374); assay: Cross-reactivity against purified DUB; assay type: biochemical; settings: purified enzyme, Figure S4
T2 sequence (P15374 1-230): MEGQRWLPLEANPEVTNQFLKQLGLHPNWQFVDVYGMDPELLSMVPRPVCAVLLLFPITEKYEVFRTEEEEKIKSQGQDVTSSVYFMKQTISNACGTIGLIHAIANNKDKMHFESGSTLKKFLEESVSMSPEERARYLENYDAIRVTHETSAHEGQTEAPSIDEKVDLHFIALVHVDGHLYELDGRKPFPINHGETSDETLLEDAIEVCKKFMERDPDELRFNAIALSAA

human SENP8 = target: T3, human SENP8 (Homo sapiens, UniProt Q96LD8); assay: Cross-reactivity against purified deNEDDylase; assay type: biochemical; settings: purified enzyme, Figure S4
T3 sequence (Q96LD8 1-212): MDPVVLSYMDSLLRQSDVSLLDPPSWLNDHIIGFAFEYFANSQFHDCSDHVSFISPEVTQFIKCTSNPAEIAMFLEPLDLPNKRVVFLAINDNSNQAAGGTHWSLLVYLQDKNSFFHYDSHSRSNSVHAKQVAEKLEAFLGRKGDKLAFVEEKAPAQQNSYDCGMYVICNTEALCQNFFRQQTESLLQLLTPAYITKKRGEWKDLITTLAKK

[2] = test system: DUBs in HEK293 cell lysates; assay: Competition of HA-Ubvme probe labeling in HEK293 cell lysates; assay type: binding, human; settings: Figure S4
endogenous SENP1 = target: T4, endogenous SENP1 (Homo sapiens, UniProt Q9P0U3); assay: Cell lysate treatment, competition of HA-SUMO2vme labeling; assay type: binding; settings: treatment of cell lysates
T4 sequence (Q9P0U3 1-644): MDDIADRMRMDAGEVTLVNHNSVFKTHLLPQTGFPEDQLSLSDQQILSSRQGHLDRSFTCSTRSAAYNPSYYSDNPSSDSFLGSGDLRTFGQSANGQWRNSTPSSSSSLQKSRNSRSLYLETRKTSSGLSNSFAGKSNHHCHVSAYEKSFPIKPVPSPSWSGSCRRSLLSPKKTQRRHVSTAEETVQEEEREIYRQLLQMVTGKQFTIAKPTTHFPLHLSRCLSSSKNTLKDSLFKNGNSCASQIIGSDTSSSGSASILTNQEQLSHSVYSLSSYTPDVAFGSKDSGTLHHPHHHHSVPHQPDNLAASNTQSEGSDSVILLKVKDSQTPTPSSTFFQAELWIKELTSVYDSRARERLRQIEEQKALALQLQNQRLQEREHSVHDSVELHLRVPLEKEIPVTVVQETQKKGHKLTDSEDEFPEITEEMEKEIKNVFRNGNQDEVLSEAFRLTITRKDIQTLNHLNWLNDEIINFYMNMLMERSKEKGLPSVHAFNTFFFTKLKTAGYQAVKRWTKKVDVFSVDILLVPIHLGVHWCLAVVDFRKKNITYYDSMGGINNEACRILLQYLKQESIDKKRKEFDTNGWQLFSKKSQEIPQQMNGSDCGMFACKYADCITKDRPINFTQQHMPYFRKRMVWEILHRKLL

endogenous SENP6 = target: T5, endogenous SENP6 (Homo sapiens, UniProt Q9GZR1); assay: as above; assay type: binding; settings: treatment of cell lysates
T5 sequence (Q9GZR1 1-1112): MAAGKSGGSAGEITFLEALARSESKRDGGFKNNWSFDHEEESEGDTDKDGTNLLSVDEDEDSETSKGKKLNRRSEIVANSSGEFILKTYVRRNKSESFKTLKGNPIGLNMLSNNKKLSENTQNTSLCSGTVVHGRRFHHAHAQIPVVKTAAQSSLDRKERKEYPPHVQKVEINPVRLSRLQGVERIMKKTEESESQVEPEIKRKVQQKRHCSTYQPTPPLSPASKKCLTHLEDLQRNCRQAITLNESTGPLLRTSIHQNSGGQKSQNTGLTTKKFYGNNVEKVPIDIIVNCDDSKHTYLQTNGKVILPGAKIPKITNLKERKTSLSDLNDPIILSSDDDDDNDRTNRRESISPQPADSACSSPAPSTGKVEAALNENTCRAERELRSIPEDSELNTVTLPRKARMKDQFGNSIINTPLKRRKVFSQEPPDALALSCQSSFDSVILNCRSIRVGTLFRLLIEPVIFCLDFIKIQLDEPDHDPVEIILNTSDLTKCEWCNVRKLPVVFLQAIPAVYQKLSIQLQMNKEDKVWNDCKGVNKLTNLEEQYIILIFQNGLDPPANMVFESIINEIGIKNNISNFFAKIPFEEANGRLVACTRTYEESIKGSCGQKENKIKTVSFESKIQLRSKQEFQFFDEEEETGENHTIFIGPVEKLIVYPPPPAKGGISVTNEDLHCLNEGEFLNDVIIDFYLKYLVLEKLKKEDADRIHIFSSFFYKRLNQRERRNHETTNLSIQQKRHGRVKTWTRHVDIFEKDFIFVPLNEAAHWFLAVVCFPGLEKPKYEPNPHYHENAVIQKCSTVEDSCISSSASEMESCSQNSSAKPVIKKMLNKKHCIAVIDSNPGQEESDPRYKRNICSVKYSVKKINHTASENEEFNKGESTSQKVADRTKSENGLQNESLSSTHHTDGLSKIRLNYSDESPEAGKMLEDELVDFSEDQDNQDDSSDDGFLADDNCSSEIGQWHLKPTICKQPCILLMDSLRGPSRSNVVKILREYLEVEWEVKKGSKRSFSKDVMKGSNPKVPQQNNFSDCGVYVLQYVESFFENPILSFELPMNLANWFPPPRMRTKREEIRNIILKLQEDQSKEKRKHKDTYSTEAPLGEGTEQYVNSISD

ΔNhSENPs1, 2, 5, 6 and 7 = assay: Fluorogenic substrate screen against the panel of recombinant hSENPs; assay type: biochemical, human; settings: 50μM inhibitor, 1 hour preincubation, heat map Figure 4
Outline: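 Recombinant N-terminally truncated hSENPs were preincubated 1 h at 37 °C with 50 μM inhibitor in 50 mM Tris pH 8.0, 20 mM NaCl, 10 mM DTT. The enzyme level is given only for hSENP1, at 2 μM final. Then 100 nM Ac-QTGG-AFC (SENP1, 2, 5) or Ac-LRGG-AFC (SENP6, 7) was added. AFC release was read at 405/510 nm, 37 °C. Slope (RFU/min) was taken relative to DMSO (100%), averaging independent triplicates.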

activity against UCHL3 (human DUB UCHL3) | Structure (SMILES) | activity against hSENP8 (human SENP8) | relative inhibitor potency in the fixed concentration screen (ΔNhSENPs1, 2, 5, 6 and 7) | other results
– | O=C(O)CN(NC(=O)c1ccc(CNC(=O)c2cccc(C(=O)O)c2)cc1)C(=O)[C@H]1O[C@@H]1C(=O)N(Cc1cccc2ccccc12)Cc1cccc2ccccc12 [JCP666] | – | – | potency against parasite SENP (PfSENP1): effectively blocked PfSENP activity
– | O=C(CNC(=O)c1ccc(CNC(=O)c2cccc(C(=O)O)c2)cc1)COC(=O)c1c2ccccc2cc2ccccc12 [VEA401] | – | – | block of DUB labeling by HA-Ubvme probe [2]: did not block labeling of DUBs; block of endogenous SENP1 labeling by HA-SUMO2vme probe (endogenous SENP1): not able to find conditions in which we could treat cell lysates with VEA401 and block labeling of endogenous SENP1 or SENP6; block of endogenous SENP6 labeling by HA-SUMO2vme probe (endogenous SENP6): not able to find conditions in which we could treat cell lysates with VEA401 and block labeling of endogenous SENP1 or SENP6
only activity against hSENP8 | C[C@H](O)C(NC(=O)[C@H](CCC(N)=O)NC(=O)Cc1ccc(O)c([N+](=O)[O-])c1)C(=O)NCC(=O)NCC(=O)COC(=O)c1c2ccccc2cc2ccccc12 (some centres unmarked) [VEA499] | only activity against hSENP8 | substantially more potent than the tripeptide (VEA498) equivalent | –
only activity against hSENP8 | CC(C)C[C@H](NC(=O)Cc1ccc(O)c([N+](=O)[O-])c1)C(=O)N[C@@H](CCCN=C(N)N)C(=O)NCC(=O)NCC(=O)COC(=O)c1c2ccccc2cc2ccccc12 [VEA561] | only activity against hSENP8 | most potent towards hSENP6 and hSENP7 | –

Structure (SMILES) | activity against UCHL3 (human DUB UCHL3) | activity against hSENP8 (human SENP8) | relative inhibitor potency in the fixed concentration screen (ΔNhSENPs1, 2, 5, 6 and 7) | other results
O=C(O)c1cccc(C(=O)NCc2ccc(C(=O)NNC(=O)[C@H]3O[C@@H]3C(=O)N(Cc3cccc4ccccc34)Cc3cccc4ccccc34)cc2)c1 [VEA260] | virtually no activity against either enzyme | virtually no activity against either enzyme | – | activity in ProSUMO processing assay (ΔNhSENP1): retained full activity against hSENP1; stability of the compound [1]: more stable compound
